Screening results: PubChem BioAssay, several laboratories
ASAP1 GAP inh = ASAP1 ArfGAP inhibition | ASAP1-stimulated ARF1 GTP hydrolysis, GDP FP detection | inhibition, % at 16.5 µM | 360,000 tested, 0.19% active; in the data active means inhibition above about 25%
Target sequence (Q9ULH1 325-724 limits assumed): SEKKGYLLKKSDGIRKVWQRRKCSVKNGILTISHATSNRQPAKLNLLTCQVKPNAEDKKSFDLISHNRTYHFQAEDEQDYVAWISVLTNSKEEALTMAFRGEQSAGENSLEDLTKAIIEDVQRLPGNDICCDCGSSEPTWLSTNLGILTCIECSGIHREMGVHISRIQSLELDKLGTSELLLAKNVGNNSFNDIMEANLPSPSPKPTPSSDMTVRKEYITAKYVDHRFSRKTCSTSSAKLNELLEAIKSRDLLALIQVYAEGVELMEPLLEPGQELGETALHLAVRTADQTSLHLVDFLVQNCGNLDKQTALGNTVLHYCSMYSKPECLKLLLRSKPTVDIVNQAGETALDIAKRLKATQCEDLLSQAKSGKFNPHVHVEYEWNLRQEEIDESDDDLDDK
SKKanGAS inh = inhibitors of SKKanGAS S. pyogenes growth in kanamycin (SK-promoter or general growth effect); BacTiter-Glo, 6 h; 300,000 tested, 1.3% active; inhibition, % at 7.5 µM; AID 1662;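 active means mean replicate score, as percent of positive control median, at least 50; inconclusive means mean below 50 but one replicate at or above 50; inactive means mean and every replicate below 50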;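 further: strain carries kanamycin resistance gene driven by streptokinase promoter and grows in 40 µg/ml kanamycin; loss of luminescence reflects streptokinase promoter inhibition or plain growth inhibition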
ARFGAP1 inh = rat ARFGAP1 inhibition; AID 651572; Arfgap1-stimulated ARF1 GTP hydrolysis, GDP FP detection; inhibition, % at 16.5 µM; 360,000 tested, 0.26% active;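 active means inhibition above a per-plate limit, mean inhibition of low control wells plus 3 SD, cut at about 25% in these data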
Target sequence (Q62848 1-136 limits assumed): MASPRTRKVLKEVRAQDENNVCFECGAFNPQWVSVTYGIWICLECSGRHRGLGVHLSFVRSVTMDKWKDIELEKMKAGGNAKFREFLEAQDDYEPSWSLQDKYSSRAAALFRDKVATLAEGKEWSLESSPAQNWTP
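Material – truncated rat Arfgap1 GAP domain · Buffer or medium – HEPES-based buffer, pH 7.5 · Reagent – human ARF1(Δ1-17)-GTP substrate · Dosing – 16.5 µM single point, 1.26% DMSO · Schedule – GTP hydrolysis reaction 2 h at 25 °C · Technique – GDP detection by fluorescence polarization · Benchmarks – No-Arfgap1 wells (100%) versus DMSO full-reaction wells (0%) · Repeats – single replicate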
Calb FLC = affects C. albicans growth with fluconazole; C. albicans CaCi-2 + fluconazole, Alamar Blue growth, 48 h; growth inhibition, % (no concentration beside the values); 300,000 tested, 0.57% active; AID 1979;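 active means growth inhibition above about 58% in most replicates, limit read from the data, passing the limit was not always enough; inconclusive means exactly half the replicates above a set limit; inactive means most replicates below a set limit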;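 further: all wells also contain fluconazole at 8 µg/ml as a sub-toxic cotreatment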
HGIII-sPLA2 inh = Inhibits HGIII-sPLA2 liposome hydrolysis, primary screen. Q9NZ20. QFRET BODIPY PC-A2 liposome hydrolysis, fluorescence. inhibition, % at 12.2 µM. 370,000 tested, 0.56% active;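 active means inhibition above mean plus 3 SD of compounds lying within the high and low control bounds, cut at about 19% in these data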
sPLA2 confirm = human GIII-sPLA2 inhibition, confirmation. shares compounds with HGIII-sPLA2 inh. recombinant hGIII-sPLA2, BODIPY PC-A2 QFRET fluorescence. inhibition, % at 12.2 µM. 2,000 tested, 34% active. AID 743280;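 active means mean inhibition across triplicates above the hit cutoff set in the earlier primary screen, cut at about 19% in these data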
535nm interf = counter-screen for HGIII-sPLA2 inhibitors: 535nm fluorescence interference; shares compounds with HGIII-sPLA2 inh; BODIPY FL product fluorescence interference, QFRET; inhibition, % at 12.2 µM; 2,000 tested, 8.5% active;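 active means average inhibition above the solvent-only control mean plus 3 SD, cut at about 6% in these data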
535nm interf DR = interferes with 535nm fluorescence in dose response counter-screen; shares compounds with HGIII-sPLA2 inh; BODIPY FL product fluorescence interference, cell-free; IC50, µM; 240 tested, under 10 active; AID 743455;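 active means IC50 at or below 10 µM; inactive means IC50 above 10 µM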
A number is an active result; - = inactive; ? = inconclusive; . = no result given. A selection: hits, their analogues and other compounds. The true share with any hit is near 2.3%.

SMILES	ASAP1 GAP inh	SKKanGAS inh	ARFGAP1 inh	Calb FLC	HGIII-sPLA2 inh	sPLA2 confirm	535nm interf	others
O=[N+]([O-])c1cc([N+](=O)[O-])c2c(=Nc3ccccc3)n(-c3ccccc3)n(O)c2c1	-	-	-	-	35	56	19
Cc1ccc(-c2nnc(Nc3ccc(CC(N)=O)cc3)c3ccccc23)cc1S(=O)(=O)NCC1CCCO1 (stereo unspecified)	-	-	-	-	19.3	-	-
Oc1ccccc1/C=N/Nc1ncc(Br)cn1	-	-	-	-	29	-	32
O=C(/C=C/c1ccco1)NC(=S)NNC(=O)c1ccco1	-	-	-	-	30.6	-	-
COC(=O)[C@]12C[C@H](CC(=O)NCc3ccc(OC)c(OC)c3)C(=O)N(CCc3ccc(OC)c(OC)c3)C1=C[C@H](C(C)C)O[C@@H]2C1CC1	.	.	.	.	-	.	.
COCCCNC(=O)C[C@H]1C[C@@]2(C(=O)OC)C(=C[C@H](C(C)(C)C)O[C@@H]2C)N(CCc2ccc(OC)c(OC)c2)C1=O	-	.	-	.	-	.	.
C[C@H]1CNC(=O)c2c(C(=O)N3CCN(C(=O)OC(C)(C)C)CC3)ncn21	-	.	-	.	-	.	.
CC1=NN(c2ccccc2)C(=O)/C1=C/C=C/c1ccccc1	-	-	-	-	23	46	11
COc1cccc2sc(NNC(=O)C3COc4ccccc4O3)nc12 (stereo unspecified)	-	-	-	-	22	24	-
CC(C)c1onc(C(=O)N(C)Cc2ccccc2)c1[N+](=O)[O-]	-	-	-	-	21.7	-	-
O=C(NCc1ccc(C(F)(F)F)cc1)O[C@H]1CC[C@@]23CCCN2C(=O)CCC[C@H]3C1	.	.	.	.	-	.	.
O=C(Nc1ccc2ccccc2c1)c1ccc(Cl)cc1Cl	-	-	-	.	-	.	.
COc1ccc(/C=N/NC(=O)c2ccc3c(c2)OCCO3)cc1[N+](=O)[O-]	-	-	-	-	24	-	-
CCOC(=O)[C@]12CCCC=C1N(CCc1ccc(Cl)cc1)C(=O)[C@@H]2CC(=O)NCCC(C)C	.	.	.	.	-	.	.
CCCCCCCCN1C(=O)[C@H](CC(=O)NCc2cccc(C(F)(F)F)c2)C[C@@]2(C(=O)OC)CC(C)(C)CC=C12	-	.	-	.	-	.	.
CCOc1ccc(NC(=O)Nc2cc(OCC(F)(F)F)cc(OCC(F)(F)F)c2)cc1	-	-	-	-	-	.	.
Cn1c(SCC2CCC2)nnc1-c1ccco1	.	.	.	.	-	.	.
Nc1[nH]nc2nnc(-c3c(-c4ccccc4)nn4ccccc34)cc12	.	.	.	.	21.6	-	-
CC(=O)Nc1cccc2ncccc12	-	-	-	-	23.9	-	-
Cc1cc(C(=O)Nc2nc(-c3ccccn3)cs2)ccc1[N+](=O)[O-]	-	91	-	110	26	28	-	535nm interf DR=-
O=[N+]([O-])c1ccccc1CNC(Cc1ccccc1)c1ccccc1 (stereo unspecified)	-	-	-	-	24	-	-
CCc1ccc(NC(=O)NNC(=O)c2ccc3ccccc3c2O)cc1	-	-	-	-	32	25	-
O=C(N/N=C/c1ccc(-c2ccc([N+](=O)[O-])cc2)o1)c1cccnc1	-	-	-	-	-	.	.
CCCCn1c(/C=N/Nc2nc3ccccc3[nH]2)nc2ccccc21	-	95	-	-	35	31	-
COC(=O)[C@]12C[C@H](CC(=O)NCc3cccc4ccccc34)C(=O)N(CCc3ccc(OC)c(OC)c3)C1=C[C@H](COCc1ccccc1)O[C@@H]2C	.	.	.	.	-	.	.
SMILES	ASAP1 GAP inh	SKKanGAS inh	ARFGAP1 inh	Calb FLC	HGIII-sPLA2 inh	sPLA2 confirm	535nm interf	others
CCCc1cn(-c2ccc3c(c2)[C@]2(CC(=O)N(C)C2c2ccccc2)C(=O)N3CC(C)C)nn1 (stereo partly specified)	.	.	.	.	-	.	.
COc1ccc2c(c1)C1NC(=S)NC(C)(O2)C1C(=O)Nc1ccc(Cl)cc1 (stereo unspecified)	-	-	-	-	20.0	-	-
CCOC(=O)C(=NC(C)C)NNc1cc(Cl)ccc1Cl	-	-	-	-	-	.	.
CN(C)c1ccc(C(=O)Nc2nnc(C3=COCCO3)o2)cc1	-	-	-	-	-	.	.
CC(CSc1nnnn1-c1ccccc1)Cn1c(N2CCCC2)nc2c1c(=O)[nH]c(=O)n2C (stereo unspecified)	-	-	-	-	20.8	-	-
NC(Cc1ccc(Cl)cc1)c1csc(Nc2cc(Oc3ccccc3)ncn2)n1 (stereo unspecified)	-	.	-	.	27.1	20.5	-
COc1ccc2c(c1)CCC/C2=N\NC(=O)c1ccoc1C	-	-	-	-	21.0	-	-
CCN(CC)C(=O)c1ccc2c(c1)NC(=O)C(C)(C)O2	.	.	.	.	-	.	.
COC(=O)c1cnn(-c2ccc(Cl)cc2)c1/C=N/NC(=S)Nc1ccccc1	.	.	.	.	-	.	.
O=C(NCCCN1CCOCC1)c1ccccc1N1C(=O)[C@@H]2Cc3c([nH]c4ccccc34)C(c3ccccc3)N2C1=O (stereo partly specified)	-	.	-	.	-	.	.
COc1cccc(NC(=O)C2CCCN2C(=O)NCc2ccccc2OC)c1 (stereo unspecified)	.	.	.	.	-	.	.
CCCCCCCCN1C(=O)[C@@H](CC(=O)N2CCN(C(=O)c3ccco3)CC2)C[C@@]2(C(=O)OC)C1=C[C@H](COCc1ccccc1)O[C@@H]2C	.	.	.	.	-	.	.
O=c1cc(CN2CCN(C/C=C/c3ccccc3)CC2)c2cc(O)c(-c3ccccc3)cc2o1	-	-	-	-	-	.	.
O=C(CSc1nnc(-c2ccccc2)n1-c1ccc(Cl)cc1)c1ccc(F)cc1	.	.	.	.	-	.	.
CCCNC(=S)N1CCC(C(=O)c2ccc(OC)cc2)CC1	-	-	-	-	21	-	-
COc1ccc(C2Nc3ccccc3C(=O)N2c2ccc(F)cc2)cc1CSc1ccccn1 (stereo unspecified)	-	-	-	-	20	-	-
Cc1cccc(-n2c(C)c(-c3ccccc3)[nH]c2=S)c1	-	-	-	-	29	33	-
CCOC(=O)[C@@]12CCC3=C1N(CCC3)C(=O)[C@H](CC(=O)N1CCC(c3ccccc3)CC1)C2	.	.	.	.	-	.	.
C=CCN1C(=O)[C@H](CC(=O)N2CCCCC2)[C@@]2(C(=O)OCC)CCCC=C12	.	.	.	.	-	.	.
COc1cc(/C=N/NC(=O)c2ccc3c(c2)OCCO3)cc(Br)c1O	-	-	-	-	20	-	-
CC(C)N(C(N)=NC(=O)OCc1ccccc1)C(C)C	.	.	.	.	-	.	.
CCOC(=O)c1cnc(-n2nc(C)cc2C)nc1NNc1ncc(-c2ccccc2)cn1	.	-	.	-	.	.	.
Cc1ccc(-n2[nH]c(C)c(C=Nc3ccc(S(=O)(=O)N4CCOCC4)cc3)c2=O)c(C)c1	-	-	-	-	22.4	-	-
CCOC(=O)C1=CCC2C(=O)N(C)C(=O)C12 (stereo unspecified)	-	.	-	.	-	.	.
COc1cccc(C(=O)NNC(=O)c2ccc3ccccc3c2O)c1	-	-	-	102	25	-	-
Cc1occc1C(=O)N/N=C/c1c(O)ccc2ccccc12	-	94.2	-	-	22.7	-	-
O=C(O)CNS(=O)(=O)Cc1ccccc1	-	-	-	-	20	-	-
NC(=S)N/N=C/c1c(O)c(Br)cc2oc3c(c12)CCCC3	-	87.0	-	-	33.1	31.2	6.2
S=c1[nH]nc(-c2cc(-c3ccccc3)n[nH]2)n1/N=C/c1ccc(Cl)c(Cl)c1	-	-	-	-	-	.	.
Cc1ccccc1NC(=O)NNC(=O)c1ccc2ccccc2c1	-	-	-	-	-	.	.
